Assay results as given in ChEMBL document CHEMBL4619791, “3-Difluoroalkyl Quaternary Oxindoles Inhibit Macrophage Pyroptosis by Blocking Inflammasome Recruitment of Caspase-1” (ACS Med Chem Lett, 2020).
The source made the active and inactive calls. The calls are words filed in the database; no cut-off is given here.

How the values were obtained:
J774.A1 [1] = assay: Inhibition of pyroptosis in LPS-primed immortalized mouse […] cells assessed as reduction in nigericin-induced IL-beta secretion by imaging analysis; format: functional
THP-1 = assay: Inhibition of pyroptosis in LPS-primed human THP1 assessed as reduction in nigericin-induced pyroptotic-pore formation by propidium iodide uptake assay; format: functional, cell-based
Procedure, shortened: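 THP-1 cells induced to pyroptosis. Cell death read by LDH release and pore formation by PI uptake. Means ± SE, ≥3 experimental replicates.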

[2] = target: T1, Gasdermin-D (Mus musculus) (UniProt Q9D8T2); assay: Inhibition of GSDMD cytosol-plasma membrane translocation in LPS-primed immortalized mouse […] cells at 5 uM followed by subsequent nigericin stimulation by immunofluorescence assay; format: cell-based; conditions: J774.A1
T1 sequence (whole entry): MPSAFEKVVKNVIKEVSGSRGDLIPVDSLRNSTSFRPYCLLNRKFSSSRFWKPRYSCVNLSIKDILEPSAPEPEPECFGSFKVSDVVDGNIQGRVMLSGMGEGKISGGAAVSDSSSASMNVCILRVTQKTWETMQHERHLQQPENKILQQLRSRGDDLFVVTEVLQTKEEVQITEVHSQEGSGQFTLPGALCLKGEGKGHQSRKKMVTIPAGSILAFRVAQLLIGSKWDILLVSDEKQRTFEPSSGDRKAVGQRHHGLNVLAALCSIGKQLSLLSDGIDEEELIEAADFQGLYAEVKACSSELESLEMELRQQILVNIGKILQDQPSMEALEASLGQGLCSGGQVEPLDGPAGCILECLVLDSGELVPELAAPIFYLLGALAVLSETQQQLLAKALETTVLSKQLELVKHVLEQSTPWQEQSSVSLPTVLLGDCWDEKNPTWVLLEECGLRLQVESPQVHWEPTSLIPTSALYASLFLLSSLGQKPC
Procedure, shortened: (§1)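 Macrophages were LPS-primed, then stimulated with nigericin, in immortalized and primary cells. Anti-GSDMD immunofluorescence, with line-intensity histograms of cytosol versus plasma-membrane localization. Mean ± SEM, n ≥ 3 independent experiments.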

[3] = target: T1, Gasdermin-D (Mus musculus); assay: Inhibition of GSDMD cytosol-plasma membrane translocation in LPS-primed C57BL/6 mouse primary BMDM at 5 uM followed by nigericin stimulation by immunofluorescence assay; procedure, shortened: as §1
[4] = target: T2, Gasdermin-D (Homo sapiens) (UniProt P57764); assay: Inhibition of N-terminal GSDMD p30 fragment-mediated pyroptotic-cell death in doxycyclin-treated human HEK293T cells assessed as cell death at 5 uM by LDH assay; format: cell-based; conditions: HEK-293T
T2 sequence (whole entry): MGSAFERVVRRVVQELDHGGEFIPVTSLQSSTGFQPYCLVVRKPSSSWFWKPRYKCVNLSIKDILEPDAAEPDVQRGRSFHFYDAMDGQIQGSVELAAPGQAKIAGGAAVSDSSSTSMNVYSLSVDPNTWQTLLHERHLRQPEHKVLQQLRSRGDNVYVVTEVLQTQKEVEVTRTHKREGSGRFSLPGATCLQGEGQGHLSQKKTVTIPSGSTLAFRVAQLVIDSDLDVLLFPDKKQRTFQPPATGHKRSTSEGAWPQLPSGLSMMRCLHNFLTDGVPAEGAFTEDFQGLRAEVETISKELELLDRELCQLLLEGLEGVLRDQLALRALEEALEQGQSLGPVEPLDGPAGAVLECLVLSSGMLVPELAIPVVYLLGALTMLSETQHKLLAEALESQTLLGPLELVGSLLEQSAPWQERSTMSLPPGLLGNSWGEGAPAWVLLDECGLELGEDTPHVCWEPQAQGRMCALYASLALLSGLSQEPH

Caspase-1 (Mus musculus) = target: T3, Caspase-1 (Mus musculus) (UniProt P29452); assay: Inhibition of caspase-1 activity in LPS-primed immortalized mouse […] cells assessed as reduction in nigericin-induced GSDMD cleavage at 5 uM by Western blot analysis; format: cell-based; conditions: J774.A1
T3 sequence (whole entry): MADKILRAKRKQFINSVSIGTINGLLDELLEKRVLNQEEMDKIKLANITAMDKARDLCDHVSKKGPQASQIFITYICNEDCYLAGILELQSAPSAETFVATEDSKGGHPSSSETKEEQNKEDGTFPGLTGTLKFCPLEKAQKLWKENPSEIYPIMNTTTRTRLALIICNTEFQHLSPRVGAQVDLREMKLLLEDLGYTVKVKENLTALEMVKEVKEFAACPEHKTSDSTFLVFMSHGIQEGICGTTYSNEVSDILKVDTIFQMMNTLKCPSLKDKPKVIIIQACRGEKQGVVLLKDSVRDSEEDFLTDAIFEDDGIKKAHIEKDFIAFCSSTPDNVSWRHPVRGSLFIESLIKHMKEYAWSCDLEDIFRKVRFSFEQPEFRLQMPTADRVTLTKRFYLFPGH
Procedure, shortened: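 Western blot for GSDMD cleavage in immortalized macrophages, with tubulin as loading control. Representative of n ≥ 3 independent experiments.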

J774.A1 [5] = assay: Inhibition of caspase-1 recruitment to inflammasome in LPS-primed immortalized mouse […] cells assessed as nigericin-induced colocalization of caspase-1 and ASC at 5 uM by immunostaining based confocal microscopy; format: functional, cell-based
Procedure, shortened: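 Caspase-1 and ASC colocalization: Pearson's correlation coefficient calculated in 20 to 25 randomly selected cells.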

[6] = target: Nlrp3/Pycard (Mus musculus) (UniProt Q8R4B8+Q9EPB4); assay: Inhibition of NLRP3-ASC interaction in LPS-primed immortalized mouse […] cells at 5 uM by co-immunoprecipitation assay; format: cell-based; conditions: J774.A1
Sequence of Nlrp3/Pycard (Mus musculus) (Q8R4B8 whole entry, looked up): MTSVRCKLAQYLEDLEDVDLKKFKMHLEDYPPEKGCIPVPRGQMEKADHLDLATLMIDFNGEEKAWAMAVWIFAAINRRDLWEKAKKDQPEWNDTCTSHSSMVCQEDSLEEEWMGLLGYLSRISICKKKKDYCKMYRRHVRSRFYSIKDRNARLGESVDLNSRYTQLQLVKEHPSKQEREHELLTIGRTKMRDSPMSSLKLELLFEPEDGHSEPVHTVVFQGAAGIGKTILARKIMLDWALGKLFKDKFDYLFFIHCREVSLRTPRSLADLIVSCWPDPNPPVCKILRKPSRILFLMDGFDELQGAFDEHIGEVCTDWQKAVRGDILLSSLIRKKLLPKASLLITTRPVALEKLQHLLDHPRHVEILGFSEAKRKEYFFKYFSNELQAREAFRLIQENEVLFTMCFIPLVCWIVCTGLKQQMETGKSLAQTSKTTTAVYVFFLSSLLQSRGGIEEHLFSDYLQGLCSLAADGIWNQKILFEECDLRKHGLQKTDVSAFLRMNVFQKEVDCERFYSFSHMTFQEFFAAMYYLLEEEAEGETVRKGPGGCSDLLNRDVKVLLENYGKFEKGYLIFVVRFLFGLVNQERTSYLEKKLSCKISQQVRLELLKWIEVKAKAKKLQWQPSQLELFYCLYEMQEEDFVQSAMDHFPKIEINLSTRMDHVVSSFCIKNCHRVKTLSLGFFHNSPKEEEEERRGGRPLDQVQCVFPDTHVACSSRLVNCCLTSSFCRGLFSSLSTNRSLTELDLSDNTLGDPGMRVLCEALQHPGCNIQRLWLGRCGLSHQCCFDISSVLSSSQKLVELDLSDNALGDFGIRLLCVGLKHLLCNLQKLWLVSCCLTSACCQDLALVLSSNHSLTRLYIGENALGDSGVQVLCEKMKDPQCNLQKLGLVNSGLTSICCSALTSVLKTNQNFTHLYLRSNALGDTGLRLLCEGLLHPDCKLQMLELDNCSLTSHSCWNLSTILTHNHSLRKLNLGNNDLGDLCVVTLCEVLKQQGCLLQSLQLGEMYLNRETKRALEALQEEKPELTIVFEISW
Sequence of Nlrp3/Pycard (Mus musculus) (Q9EPB4 whole entry, looked up): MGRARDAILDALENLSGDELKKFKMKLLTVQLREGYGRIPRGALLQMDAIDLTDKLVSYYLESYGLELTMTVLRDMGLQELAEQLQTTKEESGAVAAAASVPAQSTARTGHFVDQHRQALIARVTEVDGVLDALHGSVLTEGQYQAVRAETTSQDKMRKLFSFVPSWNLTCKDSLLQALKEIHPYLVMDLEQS
Procedure, shortened: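 Coimmunoprecipitation of endogenous ASC and NLRP3 in immortalized macrophages.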

J774.A1 [7] = assay: Inhibition of pyroptosis in LPS-primed immortalized mouse […] cells assessed as reduction in poly (dA:dT) induced […] secretion by ELISA; format: functional, cell-based
Procedure, shortened: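 J774A.1 cells stimulated with flagellin or poly(dA:dT). IL-1β release measured by ELISA. Mean ± SEM, n ≥ 3 independent experiments.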

Mus musculus = assay: Antiinflammatory activity against LPS-induced sepsis C57BL/6J mouse model assessed as reduction in alveolar congestion at 20 mg/kg, iv administered as single dose for 1 hr prior to LPS challenge and measured after 48 hrs by hematoxylin-eosin staining based inverted microscopy analysis; format: functional, organism-based

**Q.** Which results are given for `CCOC(CN1C(=O)C(NC(=O)Nc2ccc(C)cc2)(C(F)(F)C(=O)Nc2ccc(C)cc2)c2ccccc21)OCC` (stereo not given)?
**A.** Activity (J774.A1 [1]): 92.13 pg/mL; inhibition (THP-1): Active; inhibition [2]: Active; inhibition [3]: Active; inhibition [4]: inactive; inhibition (Caspase-1 (Mus musculus)): Active; inhibition (J774.A1 [5]): Active; inhibition [6]: inactive; inhibition (J774.A1 [7]): Active; Activity (Mus musculus): Active
